Consider 18 compounds from PubChem BioAssay.

Values without a mark were called inactive. Inconclusive results are not listed. Activity calls are given as the source filed them.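 The calls were made as follows, unless noted: active = viability increase at or above a cutoff of the median across tested compounds plus 3 SD (cut at about 8.5% in these data, passing the limit was not always enough); inconclusive = some gains above the cutoff, reason not given; inactive = the rest.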

Assay [1] in a line: OD615 S. cerevisiae growth inhibition, permissive medium, pilot counter-assay, permissive growth control for S. cerevisiae lifespan shortening project (AID 705;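 active = growth inhibition above 25% in both replicates, a cutoff set 3 SD above the mean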). The note with it: OD615, 24 h, at 10 µM, active compounds read high. Summed up:
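System: Engineered DeaD yeast | Buffer or medium: SC raffinose/galactose permissive medium | Doses: 10 µM single dose, 0.25% DMSO | Times: 24 h exposure, 30 °C | Measured by: OD615 turbidity read | Read-out: Yeast growth inhibition indicated by reduced 24 h OD615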

The nature of assay [2]: Restrictive medium S. cerevisiae growth inhibition, OD615, pilot screen of yeast lifespan reduction project, restrictive growth control (AID 706;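 active = growth inhibition above a set limit, 3 SD over mean compound inhibition, in both replicates, cut at about 43% in these data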;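 also: modified DeaD lifespan yeast strain shifted to restrictive glucose medium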). The note with it: OD615, 48 h, at 10 µM, active compounds read high. Summed up:
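Assay system: engineered S. cerevisiae DeaD strain; Buffer or medium: CSMM-D glucose medium; Dosing: 10 µM compound, 0.25% DMSO; Times: cell pre-growth 4 h, compound exposure 48 h, 30 °C; Detection: absorbance (optical density) measured at 615 nm.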

Assay [3] is described as follows: viability gain of MRP-1-high H69AR cells under doxorubicin, pilot screen, MRP-1 activator project, CellTiter-Glo, duplicate (AID 807).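 Also: compound pretreatment 18-22 h then 72 h combined with doxorubicin; 0% = doxorubicin alone and 100% = vehicle without doxorubicin.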 The note with it: H69AR viability with doxorubicin, CellTiter-Glo luminescence; at 10 µM; active compounds read high. Background: In ATP-based viability assays light output follows the ATP content of the culture.
Assay [4] can be described thus: growth suppression of beta-catenin knockout HCT116, pilot screen, human colon tumor cells (AID 823;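 active = cell viability at or below a set limit in both duplicate runs, the limit being the all-compound median minus 4 SD, cut at about 23% in these data, passing the limit was not always enough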;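 also: 0% = wells killed by 20 µM Hyamine and 100% = untreated DMSO cell wells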). The note with it: CellTiter-Glo, 60 h, at 10 µM, active compounds read low.
Assay [5] can be described thus: growth suppression of PTEN-deleted HCT116, pilot screen, cell-based, HCT116 clonal line, CellTiter-Glo (AID 824;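 active = viability at or below 27.92% in each of two runs, the all-compound median minus 4 SD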;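 also: 0% = 20 µM Hyamine control and 100% = vehicle cell control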). The note with it: 60 h, at 10 µM, active compounds read low.
Assay [6] in a line: inhibitors of the yeast RAM network, pilot screen, dse1pr::URA3 reporter, 5-FOA selection (AID 869;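 active = inhibition over a set limit, the all-compound mean plus 3 SD, in both replicate runs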;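 also: 0% = DMSO wells with no growth and 100% = 10 µM 1-NA-PP1 with full growth; RAM network block rescues cells from 5-FOA so hits raise OD615 growth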). The note with it: S. cerevisiae dse1pr::URA3 5-FOA growth, OD615, 2 d; at 10 µM; active compounds read high; strain carries analog-sensitive mutant Cbk1 kinase.
Assay [7] in a line: RAM signaling pathway blockade in yeast – S. cerevisiae, Pdr1DBD-CYC8 efflux-inhibited sensitized strain, primary screen (AID 1298;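 active = RAM network inhibition above 8.4% in each of two replicates, 3 SD over the compound average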;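 also: 0% = DMSO untreated cells without growth and 100% = 10 µM 1-NA-PP1 full growth; higher means more yeast growth rescued from 5-FOA killing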). The note with it: S. cerevisiae cbk1-as DSE1-URA3 strain, 5-FOA growth OD615, 2 d; at 50 µM; active compounds read high.

As to `Cc1ccc2c(c1)NC(=O)C(CC(=O)O)O2` (stereo unspecified), the values for the growth inhibition in assay [1] and in assay [2] were 2.33% and 0.555%, respectively. Also, the viability increase in assay [3] is -0.27%. Further, the viability (usually a read-out of living cells in per cent, often relative to untreated cells) in assay [4] was 103%; in assay [5], 99.7%. Also, the inhibition (commonly the drop in the measured response relative to a control, in per cent) in assay [6] was 1.48%. Further, in assay [7], the RAM network inhibition was 4.69%.
Regarding `Cc1cc2cc(CNS(=O)(=O)N(C)C)ccc2[nH]1`, the growth inhibition in assay [1] was 0.12%; in assay [2], -6.88%. The viability increase in assay [3] was -0.59%. In addition, the values for the viability in assay [4] and in assay [5] were 101% and 106%, respectively. Further, the inhibition in assay [6] is 1.48%. For the same compound, the RAM network inhibition in assay [7] was 3.27%.
On to `CCOC(=O)C1=C(C)NC(=O)NC1c1ccc(OCC(=O)Nc2ccccc2)c(OC)c1` (stereo unspecified), for which the growth inhibition is -2.03% in assay [1] and -26% in assay [2]. The viability increase in assay [3] was -1.88%. The viability in assay [4] was 102%; in assay [5], 95%. In addition, the inhibition in assay [6] was 2.01%. The RAM network inhibition in assay [7] was 0.32%.
Regarding `N#CN=C1SCCS1`, the growth inhibition in assay [1] was -5.58%; in assay [2] it was -14.9%. Besides, the viability increase in assay [3] was -0.61%. Further, the results for the viability in assay [4] and in assay [5] were 103% and 99%, respectively. Further, the inhibition in assay [6] is 1.71%. Further, the RAM network inhibition in assay [7] is 0.1%.
Turning to `O=C1c2cccnc2C(=O)N1Cc1cccs1`, the growth inhibition in assay [1] was -1.61%; in assay [2], -4.64%. Besides, the viability increase in assay [3] is -0.5%. Moreover, the figures for the viability in assay [4] and in assay [5] were 98.5% and 102%, respectively. The inhibition in assay [6] was 1.4%. The RAM network inhibition in assay [7] is 0.21%.
For the compound `O=C(CCS(=O)(=O)c1ccccc1)Nc1nccs1`, the growth inhibition in assay [1] was -13.9%; in assay [2], -10.5%. For the same compound, the viability increase in assay [3] was -8.48%. Also, the viability in assay [4] was 62.2%; in assay [5] it was 72.7%. The inhibition in assay [6] was 1.48%. Also, the RAM network inhibition in assay [7] is 5.64%.
With `COc1ccc(NC(=O)C2CCN(S(=O)(=O)c3cccc4cccnc34)CC2)cc1OC`, the growth inhibition was -4.2% in assay [1] and 0.21% in assay [2]. Besides, the viability increase in assay [3] is -1.69%. Besides, the figures for the viability in assay [4] and in assay [5] were 107% and 96.6%, respectively. Also, the inhibition in assay [6] is 1.41%. The RAM network inhibition in assay [7] was 1.04%.
For the compound `Cc1cccc(-n2c(Cc3cc(=O)[nH]c(=O)[nH]3)nnc2SCC(=O)N2CCCCC2)c1`, the growth inhibition is 4% in assay [1] and 16.8% in assay [2]. In assay [3], the viability increase was -0.52%. Further, the viability in assay [4] is 106%; in assay [5], 87.8%. In assay [6], the inhibition is 3.3%. Moreover, the RAM network inhibition in assay [7] was -0.11%.
Regarding `COc1ccc(NC(=O)C2CCCN2S(=O)(=O)c2ccc3c(c2)CCC(=O)N3)cc1Cl` (stereo unspecified), the results for the growth inhibition in assay [1] and in assay [2] were -1.44% and -23.7%, respectively. In addition, the viability increase in assay [3] is -2.9%. For the same compound, the viability in assay [4] was 90.8%; in assay [5], 87.7%. Moreover, the inhibition in assay [6] is 1.18%. Besides, the RAM network inhibition in assay [7] is 1.9%.
As for `COC(=O)COC(=O)c1ccc(Oc2nc(OC)nc(N(C)C)n2)cc1`, the growth inhibition was -10.3% in assay [1] and -13.7% in assay [2]. Moreover, the viability increase in assay [3] was 0.83%. For the same compound, the viability is 103% in assay [4] and 104% in assay [5]. Further, in assay [6], the inhibition is 1.35%. The RAM network inhibition in assay [7] was 2.76%.
As to `COC(=O)c1ccc(N2C(=O)CC(Sc3n[nH]c(C)n3)C2=O)cc1` (stereo unspecified), the growth inhibition was 38.2% (active) in assay [1] and 19% in assay [2]. The viability increase in assay [3] is 1.12%. Further, the viability in assay [4] is 96.6%; in assay [5], 93.2%. Besides, the inhibition in assay [6] is 1.42%. Moreover, the RAM network inhibition in assay [7] was 2.32%.
As to `N#CC1=C(N)Oc2n[nH]c(-c3ccccc3)c2C1c1cccc(OC(=O)N2CCOCC2)c1` (stereo unspecified), the growth inhibition was -12.4% in assay [1] and 2.86% in assay [2]. Besides, the viability increase in assay [3] was -2.68%. Besides, the viability was 97.6% in assay [4] and 104% in assay [5]. In addition, the inhibition in assay [6] is 2.34%. The RAM network inhibition in assay [7] is 5.62%.
In the case of `CC(=O)Nc1ccc(-c2cc(NC(C)=O)n(-c3ccccc3)n2)cc1`, the figures for the growth inhibition in assay [1] and in assay [2] were 2.46% and -0.26%, respectively. Moreover, the viability increase in assay [3] is -1.76%. Besides, the values for the viability in assay [4] and in assay [5] were 104% and 91.7%, respectively. For the same compound, in assay [6], the inhibition is 0.97%. Also, the RAM network inhibition in assay [7] was 3.1%.
Turning to `COc1cccc(C(=O)Nc2nnc(-c3cccs3)o2)c1`, the growth inhibition in assay [1] is -16.4%; in assay [2], -17%. In assay [3], the viability increase is -4.26%. The viability in assay [4] is 44.8%; in assay [5], 56.3%. Besides, in assay [6], the inhibition was 0.07%. The RAM network inhibition in assay [7] is 0.16%.
In the case of `C=C(C)CC1N(c2cccc(OC)c2)C(=O)C2C(C(=O)O)C3C=CC21O3` (stereo unspecified), the growth inhibition in assay [1] was -5.17%; in assay [2], 4.84%. Besides, in assay [3], the viability increase was -1.04%. Also, the viability was 103% in assay [4] and 95.3% in assay [5]. The inhibition in assay [6] was -0.415%. The RAM network inhibition in assay [7] is 5.36%.
`S=c1[nH]nc(-c2ccncc2)n1Cc1ccccc1`: the growth inhibition in assay [1] is -4.1%; in assay [2], -9.11%. The viability increase in assay [3] is -1.9%. The results for the viability in assay [4] and in assay [5] were 100% and 93.7%, respectively. Moreover, the inhibition in assay [6] is 0.265%. For the same compound, the RAM network inhibition in assay [7] is 1.95%.
As to `CCN(CC)CCN1C(=O)c2ccccc2NC1c1cccc(F)c1` (stereo unspecified), the growth inhibition in assay [1] is -8.46%; in assay [2] it was 1.83%. Also, the viability increase in assay [3] is -2.21%. In addition, the viability in assay [4] is 84.4%; in assay [5], 91.4%. For the same compound, the inhibition in assay [6] was 0.75%. Further, the RAM network inhibition in assay [7] is 8.87%.
`Cc1ccc(NC(=O)c2cc(NC(=O)C3CC=CCC3C(=O)O)ccc2N2CCOCC2)cc1` (stereo unspecified): the growth inhibition was -11.6% in assay [1] and -5.87% in assay [2]. Further, the viability increase in assay [3] was -3.64%. Further, the values for the viability in assay [4] and in assay [5] were 97.3% and 95.1%, respectively. In addition, the inhibition in assay [6] is 1.23%. In assay [7], the RAM network inhibition is 2.82%.
